# Compounds with a hit are over-represented: about 4.1% of the library has one in this group of screens.
# Apaf1 inhib – human Apaf-1 inhibition; O14727; reconstituted apoptosome caspase-3 activity, DEVD-Rh110 fluorescence; inhibition, % at 20 µM; 0.71% of 330,000 active; AID 489030; active = inhibition of at least 40% at 20 µM;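 note: plate controls were DMSO wells for no effect and DEVD-CHO caspase inhibitor wells for full effect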
#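 Assay system – apoptosome proteins · Medium – Hepes buffer, pH 7.5 · Also added – cytochrome c with DEVD-Rh110 · Timing – 30 min compound preincubation, 50 min activation, room temperature · Detection – Rh110 fluorescence, excitation 480 nm, emission 540 nm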
# UPR CHOP act – apoptotic UPR (CHOP) activation; CHO-CHOP luciferase reporter, luminescence; percent of tunicamycin response over DMSO baseline; activation, % at 10 µM; 0.34% of 330,000 active;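 active = at 10 µM dose, activation of 40% or more, normalized to positive control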;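 note: 100% = tunicamycin at 10 µg/mL and 0% = DMSO alone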
#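 Assay system: CHO cells with stable CHOP pathway luciferase reporter; Buffer or medium: F12 plus 10% serum; Times: 16-18 h cell attachment, then 6 h compound exposure, 37 °C; Signal: luciferase luminescence; Read-out basis: percent activation relative to tunicamycin control; Control set: tunicamycin high control, DMSO low control.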
# Mdm2 MdmX PPI – human Mdm2/MdmX binding inhibition; O15151+Q00987; SaOS-2 split-luciferase Mdm2/MdmX complementation, luminescence; inhibition, % at 8 µM; 3% of 330,000 active;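 active = inhibition of at least 50% at 8 µM in the primary screen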
# XBP1 UPR activ – activators of adaptive arm of unfolded protein response (XBP1). CHO-XBP1 luciferase reporter, IRE1-XBP1 UPR activation, luminescence; percent of tunicamycin response, DMSO as zero. activation, % at 20 µM. 0.33% of 330,000 active;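 active = versus positive control, 20 µM dose yields 30% or more activation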;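 note: 100% = tunicamycin at 10 µg/mL and 0% = DMSO only wells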
#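 Material – CHO cell line with stable XBP1 luciferase reporter · Buffer or medium – F12 plus 10% FBS · Compound – single point, 20 µM final compound, 1% DMSO · Schedule – 16-18 h cell attachment at 37 °C, then 6 h compound exposure · Signal – Steady-Glo luminescence read · Benchmarks – high control tunicamycin 10 µg/mL final, low control DMSO vehicle only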
# UBC13 polyUb – human UBC13 polyubiquitination inhibition. P61088. UBC13 polyubiquitin chain formation, TR-FRET. inhibition, % at 20 µM. 0.47% of 330,000 active. AID 485273; in the data active = inhibition above about 45%, passing the limit was not always enough; inconclusive = no clear call, values can overlap the other calls
# Target sequence (P61088 whole entry, looked up): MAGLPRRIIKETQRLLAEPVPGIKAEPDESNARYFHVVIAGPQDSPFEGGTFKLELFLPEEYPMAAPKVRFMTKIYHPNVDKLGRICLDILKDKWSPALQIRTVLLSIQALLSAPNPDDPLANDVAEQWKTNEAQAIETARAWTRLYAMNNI
# Mdm2-MdmX conf – confirmation of human Mdm2/MdmX interaction inhibitors. inhibition, % at 8 µM. 55% of 10,000 active. shares compounds with Mdm2 MdmX PPI. Mdm2-MdmX binding, luminescent assay; in the data active = inhibition above about 40%
# Full FLuc ctr – full-length luciferase inhibition in Mdm2/MdmX counter-screen | shares compounds with Mdm2 MdmX PPI | inhibition, % at 8 µM | SaOS-2 full-length luciferase counterscreen, luminescence | 77% of 6,200 active;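 active = mean inhibition at 8 µM reaching about 37%, which flags the compound as non-specific, limit read from the data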;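 note: p53-null SaOS-2 cells with luciferase driven by a doxycycline-inducible promoter; compound on cells about two nights before reading with doxycycline added after day one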
# An asterisk follows results filed as active; ? = inconclusive; nt = not tested or not shown.
SMILES,Apaf1 inhib,UPR CHOP act,Mdm2 MdmX PPI,XBP1 UPR activ,UBC13 polyUb,Mdm2-MdmX conf,Full FLuc ctr
CC(=O)Nc1ccc(Nc2nc(-c3sc(NC(C)=O)nc3C)cs2)cc1,-3.1,2.2,58.3*,-4.7,-2.2,23.1,nt
COc1ccc(C(=O)/C=C/c2cc(OC)c(O)c(OC)c2)c(F)c1,9.1,2.0,50.9*,11.5,-26.2,30.2,nt
CCOc1ccccc1N1CCN(C(=O)c2ccncc2)CC1,3.4,-0.6,-2.5,-1.1,-5.6,nt,nt
COC(=O)c1cccc(NC(=O)CC2C(=O)NCCN2C(=O)c2ccc(F)cc2F)c1 (configuration not stated),1.3,0.3,-19.0,-1.1,5.2,nt,nt
CC1(C)c2ccccc2-n2c1cc1oc(=O)cc(O)c1c2=O,14.5,-0.3,-6.7,-0.7,2.6,nt,nt
COc1ccc(Cl)cc1NC(=O)c1nnn(CC(=O)Nc2ccc(OC)c(OC)c2)c1N,-6.9,1.5,69.0*,0.1,2.1,39.5,31.7
CCN(CC)C(=O)c1sc(NC(=O)c2ccc3c(c2)OCO3)c(C(N)=O)c1C,5.1,4.0,-35.4,5.9,-5.5,nt,nt
COCCCn1c(=O)c2sccc2n(Cc2ccccc2)c1=O,-5.5,-2.5,17.3,-4.2,9.8,nt,nt
COc1ccc2nc(C)cc(NCc3cccc(C(F)(F)F)c3)c2c1,4.3,-0.6,78.8*,3.6,9.4,59.8*,107.6*
Cc1ccc(-c2oc3ccccc3c(=O)c2O)cc1,6.9,6.3,84.1*,6.2,2.2,50.8*,24.8
O=C(Oc1ccc2c(c1)OCC2=O)c1ccc(Cl)cc1,1.9,3.7,4.6,21.0,-3.1,nt,nt
CN1CCN(C(c2cccnc2)c2ccc3cccnc3c2O)CC1 (configuration not stated),5.1,13.0,30.9,3.2,-2.8,nt,nt
CS(=O)(=O)c1ccc2nc(NC(=O)Nc3ccc(Cl)cc3)sc2c1,-6.8,5.9,50.1*,1.6,2.0,23.2,nt
O=C1/C(=C/c2ccc(Cl)cc2)SC(=S)N1CCC(=O)N1CCCCC1CCO (configuration not stated),21.6,0.1,25.4,-4.5,5.2,nt,nt
COc1ccc(NC(=O)c2cc3c(-c4ccc(OC)c(OC)c4)nn(C)c3s2)cc1OC,4.7,6.3,97.2*,2.4,11.3,66.7*,50.2*
CC1CCN(CCCNC(=O)c2ccc3c(Cl)c4c(nc3c2)CCCC4)CC1,10.6,0.8,79.0*,2.4,20.8,68.4*,30.3
Nn1c(SCC(=O)NC(=O)NCc2ccco2)nnc1-c1ccc(OC(F)F)cc1,4.4,1.1,13.5,-3.4,-11.9,nt,nt
CCOC(=O)C1CCCN(C(=O)c2cccc(N3C(=O)c4ccccc4C3=O)c2)C1 (configuration not stated),-1.2,-1.0,22.0,-0.5,-9.8,nt,nt
O=C(COC(=O)c1c2c(nc3ccccc13)CCN(Cc1ccccc1)C2)Nc1c(F)cccc1F,11.2,4.4,72.3*,0.3,-8.0,68.5*,75.8*
COc1ccc(OC)c(Nc2cc(-c3ccccc3)nc(N)n2)c1,13.1,0.2,69.2*,6.8,5.6,71.3*,72.3*
CCN(CC)c1ccc(/C=C(/C#N)c2nc3ccccc3[nH]2)c(OC(C)C)c1,10.1,3.2,79.8*,5.9,-206.7,76.7*,87.6*
CCC(=O)N1CCN=C1SCc1cccc(F)c1,-0.5,1.3,16.3,1.3,-5.4,nt,nt
CC/C(=N/Nc1ccccc1Cl)c1cnnc(-c2ccccc2)n1,23.4,-0.7,-1.7,2.9,-13.6,nt,nt
CN1CCN(C(c2ccc(Br)cc2)c2cc(Cl)c3cccnc3c2O)CC1 (configuration not stated),30.1,28.9,80.2*,11.8,17.3,62.4*,47.7*
CCN(CC)c1cc(Cl)c2nonc2c1N,-9.5,2.3,25.7,4.2,-16.4,nt,nt
SMILES,Apaf1 inhib,UPR CHOP act,Mdm2 MdmX PPI,XBP1 UPR activ,UBC13 polyUb,Mdm2-MdmX conf,Full FLuc ctr
CC(C)COC(=O)Cn1cnc2ccc(Br)cc2c1=O,4.8,2.2,10.0,0.4,1.2,nt,nt
Cc1ccc(-n2c(N)c(C(=O)Nc3c(C)n(C)n(-c4ccccc4)c3=O)c3nc4ccccc4nc32)cc1,16.7,-0.1,35.5,-2.1,-17.4,nt,nt
Cc1cccc(NC(=S)NCCC(c2ccccc2)c2ccccc2)c1,-2.2,-1.0,53.2*,-1.3,1.2,6.7,nt
O=C(CSc1nc(-c2ccco2)cc(C(F)(F)F)n1)NCCc1ccccc1,16.0,-0.5,72.9*,-3.6,-4.1,68.0*,21.1
O=C(Nc1nc(-c2ccc(Cl)s2)cs1)c1ccco1,1.0,4.0,-54.2,4.8,-6.7,nt,nt
O=C(OCC(=O)N1CCN(c2ccccc2)CC1)c1ccc[n+]([O-])c1,-11.1,-1.9,-4.1,-3.2,9.2,nt,nt
Cn1cccc1C(=O)NC(=O)COC(=O)c1ccc(S(C)(=O)=O)cc1,-10.9,1.1,25.1,0.2,12.6,nt,nt
Cc1cccc2nc(COc3ccc(-c4ccccc4)cc3)cn12,16.8,7.6,63.3*,2.2,1.5,29.6,78.1*
Cn1c(Oc2ccc3c(c2)OCO3)nc2c1c(=O)n(Cc1ccccc1)c(=O)n2C,12.9,-2.1,62.2*,1.1,-6.2,21.9,nt
COc1ccc(/C=N/NC(=O)c2[nH]c3ccc(Br)cc3c2-c2ccccc2)cc1,-3.8,1.4,74.2*,10.5,-4.2,59.8*,108.1*
CCOc1ccc(/C=N/NC(=O)c2c(C)n(C)c3ccc(OC)cc23)cc1,5.6,3.2,31.4,-0.5,-4.0,nt,nt
COc1ccccc1C1c2[nH]c3ccccc3c2C[C@H]2C(=O)N(C3CCN(Cc4ccccc4)CC3)CC(=O)N12 (some centres not stated),29.5,1.4,54.3*,0.5,7.9,38.4,89.8*
C/C(O)=C/c1nc2ccccc2[nH]c1=O,-2.7,2.5,22.9,0.9,16.3,nt,nt
Oc1ccc(Cl)cc1-c1cc(-c2cccc(Br)c2)n[nH]1,16.9,2.4,61.5*,6.4,4.8,32.8,nt
COCc1ccc(CN2CCc3c([nH]c4ccccc34)C2CC(C)C)o1 (configuration not stated),-7.8,-0.5,-34.8,-2.4,2.4,nt,nt
CC(=O)c1cccc(NC(=O)Nc2ccc(C(=O)N3CCCC3)cc2)c1,-2.2,-1.8,52.0*,0.4,-6.1,36.9,nt
O=C(Cc1ccc(S(=O)(=O)N2CCOCC2)s1)Nc1cc(C(F)(F)F)cc(C(F)(F)F)c1,6.8,1.2,56.4*,2.1,3.7,0.7,nt
COc1ccc(NC(=O)c2c(-c3ccccc3Cl)noc2C)c(OC)c1,-8.4,5.3,-6.8,-1.8,6.1,nt,nt
COc1ccc(C(=O)N/N=C/c2cccnc2)cc1,5.6,1.8,-48.5,-1.7,-2.7,nt,nt

# Screening data: PubChem BioAssay, Sanford-Burnham Center for Chemical Genomics
